Test results published in publication PMC3689578 (Integrative biology : quantitative biosciences from nano to …, 2012).
Where two headings read alike, the source gives them in different places.

Assays:
thrombin [1] = molecular target: T1, thrombin (Homo sapiens, UniProt P00734); assay: Determination of kcat/Km with thrombin; type: biochemical
How it was run: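 Thrombin at 50 nmol L−1 with seven substrate concentrations from 1 to 30 μmol L−1, sampled at 5, 15, 30 and 60 min. Reactions stopped with SDS sample buffer and run on tricine gels. Percent cleavage = (lower band − background)/(lower + upper band − 2×background), uncleaved-substrate value subtracted. Percent × starting concentration gives product. Velocity is the slope of the linear product-versus-time segment. Km and kcat come from the Lineweaver–Burke intercept and slope.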

thrombin [2] = molecular target: T1, thrombin; assay: Enzyme cleavage by purified thrombin; type: biochemical
plasmin = plasmin (Homo sapiens, UniProt P00747); assay: Enzyme cleavage by plasmin; type: biochemical; conditions: 5 μmol L^−1 peptide, 50 nmol L^−1 enzyme
trypsin = assay: Enzyme cleavage by trypsin; type: biochemical; conditions: 5 μmol L^−1 peptide, 50 nmol L^−1 enzyme
chymotrypsin = assay: Enzyme cleavage by chymotrypsin; type: biochemical; conditions: 5 μmol L^−1 peptide, 50 nmol L^−1 enzyme
factor Xa = factor Xa (Bos taurus, UniProt P00743); assay: Enzyme cleavage by factor Xa; type: biochemical; conditions: 5 μmol L^−1 peptide, 50 nmol L^−1 enzyme
factor VIIa = molecular target: T2, factor VIIa (Homo sapiens, UniProt P08709); assay: Enzyme cleavage by factor VIIa; type: biochemical; conditions: 5 μmol L^−1 peptide, 50 nmol L^−1 enzyme
T2 sequence (P08709 213-466 limits assumed): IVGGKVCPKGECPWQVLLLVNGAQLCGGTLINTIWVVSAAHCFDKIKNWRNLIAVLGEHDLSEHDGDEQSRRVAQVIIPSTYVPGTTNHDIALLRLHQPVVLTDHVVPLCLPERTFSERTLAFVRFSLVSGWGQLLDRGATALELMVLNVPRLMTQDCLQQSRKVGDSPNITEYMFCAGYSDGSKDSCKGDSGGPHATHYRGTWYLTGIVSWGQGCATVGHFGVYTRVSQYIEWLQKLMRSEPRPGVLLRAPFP
T2 sequence (P08709 61-212 limits assumed): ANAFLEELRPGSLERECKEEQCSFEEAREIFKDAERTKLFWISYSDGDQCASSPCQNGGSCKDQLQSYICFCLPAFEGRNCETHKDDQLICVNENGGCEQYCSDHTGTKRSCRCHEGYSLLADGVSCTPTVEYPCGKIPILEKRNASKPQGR

factor XIa = factor XIa (Homo sapiens, UniProt P03951); assay: Enzyme cleavage by factor XIa; type: biochemical; conditions: 5 μmol L^−1 peptide, 50 nmol L^−1 enzyme
factor XIIa = molecular target: T3, factor XIIa (Homo sapiens, UniProt P00748); assay: Enzyme cleavage by factor XIIa; type: biochemical; conditions: 5 μmol L^−1 peptide, 50 nmol L^−1 enzyme
T3 sequence (P00748 373-615 limits assumed): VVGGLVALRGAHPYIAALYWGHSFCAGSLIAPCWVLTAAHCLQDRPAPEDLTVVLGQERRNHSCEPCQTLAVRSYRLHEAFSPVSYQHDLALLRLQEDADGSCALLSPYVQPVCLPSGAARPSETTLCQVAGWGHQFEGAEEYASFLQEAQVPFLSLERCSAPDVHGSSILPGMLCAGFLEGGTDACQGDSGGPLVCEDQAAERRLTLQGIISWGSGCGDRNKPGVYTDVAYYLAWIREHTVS

cathepsin G = molecular target: T4, cathepsin G (Homo sapiens, UniProt P08311); assay: Enzyme cleavage by cathepsin G; type: biochemical; conditions: 5 μmol L^−1 peptide, 50 nmol L^−1 enzyme
T4 sequence (P08311 21-255): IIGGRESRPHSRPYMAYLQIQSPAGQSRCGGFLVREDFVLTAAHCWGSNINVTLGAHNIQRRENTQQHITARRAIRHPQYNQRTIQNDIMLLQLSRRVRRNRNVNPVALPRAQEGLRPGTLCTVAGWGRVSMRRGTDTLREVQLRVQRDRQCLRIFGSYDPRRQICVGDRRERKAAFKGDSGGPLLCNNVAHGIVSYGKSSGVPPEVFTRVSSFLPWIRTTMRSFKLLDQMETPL

neutrophil elastase = molecular target: T5, neutrophil elastase (Homo sapiens, UniProt P08246); assay: Enzyme cleavage by neutrophil elastase; type: biochemical; conditions: 5 μmol L^−1 peptide, 50 nmol L^−1 enzyme
T5 sequence (P08246 30-267): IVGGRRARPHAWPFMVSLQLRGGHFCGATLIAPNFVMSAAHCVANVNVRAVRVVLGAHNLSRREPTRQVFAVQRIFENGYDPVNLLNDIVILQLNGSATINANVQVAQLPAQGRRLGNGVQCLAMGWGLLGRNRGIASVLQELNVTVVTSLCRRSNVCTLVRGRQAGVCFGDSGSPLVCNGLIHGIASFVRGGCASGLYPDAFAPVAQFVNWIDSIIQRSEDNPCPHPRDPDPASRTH

[3] = molecular target: activated protein C (APC) (Homo sapiens, UniProt P04070); assay: Enzyme cleavage by activated protein C; type: biochemical; conditions: 5 μmol L^−1 peptide, 50 nmol L^−1 enzyme
[4] = test system: clots at the end of the amputated tail tips; assay: In vivo clot imaging after tail amputation; set-up: species or system wildtype FVB mice; conditions: 10 nanomoles iv, 24 hours, p = 0.045
How it was run: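 Wildtype FVB mouse tails clipped 2.5 mm from the tip. 20 min later, 10 nanomoles cleavable or control probe given i.v. At 24 h, under ketamine/midazolam (80, 5 mg kg−1), tail-tip clots imaged by fluorescence dissecting microscope (ex 620/60, em 700/75). Intensity quantified from images.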

[5] = set-up: species or system mice; conditions: mouse, in vivo, iv
atherosclerotic plaques [6] = assay: Aorta and plaque fluorescence sorted by histologic group; type: in vivo, mice
atherosclerotic plaques [7] = assay: Distribution of fluorescence within sectioned plaques; type: in vivo, LDLR−/− mice; conditions: 15 plaques, n = 5 mice, p = 0.023 paired t-test
human atheromas = assay: Ex vivo incubation of human carotid endarterectomy specimens
How it was run: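 Fresh carotid endarterectomy specimens from five patients, held on ice, embedded in 0.5% agarose, cut into 2 mm slices. Slices from the same specimen incubated 1 h in 10 μmol L−1 Cy5-labelled cleavable or control probe; two sections also with 110 or 220 μmol L−1 argatroban. Fluorescence measured on cryosections, background-subtracted. Slices homogenised in SDS sample buffer, centrifuged, supernatant run on gel. Paired t-test.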

atherosclerotic plaques [8] = assay: Imaging of carotid plaques after co-injection of two probes; type: in vivo, LDLR−/− mice; conditions: rhodamine-labelled DPRSFL–ACPP, two animals
How it was run: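 LDLR−/− mice (C57BL/6 background) fed 0.5% cholesterol diet for 1–2 years, given rhodamine-labelled test probe plus Cy5-labelled MMP-cleavable probe intravenously. At 6 h, under anaesthesia, the carotid was exposed and imaged by fluorescence dissecting microscope. Carotid bifurcation and aortic arch imaged postmortem (rhodamine ex 560/25, em 607/36; Cy5 ex 620/60, em 700/75). Tissue then frozen for histology.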

Active thrombin in serum [9] = molecular target: T6, Active thrombin in serum (Mus musculus, UniProt P19221)
Active thrombin in serum [10] = molecular target: T6, Active thrombin in serum; assay: biochemical; conditions: read-out: inhibition of DPRSFL–ACPP proteolysis by serum
thrombin [11] = molecular target: T1, thrombin; conditions: thrombin activity on native receptor; cited from earlier work
[12] = 50 nmol L^−1 thrombin, 1 to 30 μmol L^−1 peptide, 5-60 min, gel read-out

Sequence of activated protein C (APC) (P04070 212-461 limits assumed): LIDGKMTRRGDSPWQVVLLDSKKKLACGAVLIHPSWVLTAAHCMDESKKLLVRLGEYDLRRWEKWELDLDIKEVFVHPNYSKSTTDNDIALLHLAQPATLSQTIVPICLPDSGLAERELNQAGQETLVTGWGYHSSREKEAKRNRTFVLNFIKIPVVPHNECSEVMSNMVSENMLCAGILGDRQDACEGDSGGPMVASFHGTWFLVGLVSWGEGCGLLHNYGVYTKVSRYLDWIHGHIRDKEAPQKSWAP
Sequence of activated protein C (APC) (P04070 43-197 limits assumed): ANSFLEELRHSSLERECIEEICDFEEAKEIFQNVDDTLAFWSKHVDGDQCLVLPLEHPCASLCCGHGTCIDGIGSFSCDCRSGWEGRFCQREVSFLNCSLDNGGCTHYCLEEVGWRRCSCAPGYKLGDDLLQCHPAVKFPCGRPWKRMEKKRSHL
Sequence of factor XIa (P03951 388-625 limits assumed): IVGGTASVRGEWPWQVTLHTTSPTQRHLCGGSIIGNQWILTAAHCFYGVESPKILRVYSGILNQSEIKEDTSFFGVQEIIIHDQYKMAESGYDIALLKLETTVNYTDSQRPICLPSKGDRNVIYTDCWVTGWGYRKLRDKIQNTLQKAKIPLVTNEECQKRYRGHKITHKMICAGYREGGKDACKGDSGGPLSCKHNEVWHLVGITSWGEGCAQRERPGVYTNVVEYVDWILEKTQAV
Sequence of factor XIa (P03951 19-387 limits assumed): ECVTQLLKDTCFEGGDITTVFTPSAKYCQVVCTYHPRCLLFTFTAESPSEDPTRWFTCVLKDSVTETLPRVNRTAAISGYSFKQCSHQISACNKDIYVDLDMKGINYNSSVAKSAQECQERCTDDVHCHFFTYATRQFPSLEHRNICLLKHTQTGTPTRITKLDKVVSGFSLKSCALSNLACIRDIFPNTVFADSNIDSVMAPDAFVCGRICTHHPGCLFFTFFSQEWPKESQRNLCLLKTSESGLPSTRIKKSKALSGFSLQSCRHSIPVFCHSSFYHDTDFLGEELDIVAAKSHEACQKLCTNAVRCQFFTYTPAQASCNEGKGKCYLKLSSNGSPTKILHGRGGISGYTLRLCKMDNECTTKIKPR
Sequence of factor Xa (P00743 234-492 limits assumed): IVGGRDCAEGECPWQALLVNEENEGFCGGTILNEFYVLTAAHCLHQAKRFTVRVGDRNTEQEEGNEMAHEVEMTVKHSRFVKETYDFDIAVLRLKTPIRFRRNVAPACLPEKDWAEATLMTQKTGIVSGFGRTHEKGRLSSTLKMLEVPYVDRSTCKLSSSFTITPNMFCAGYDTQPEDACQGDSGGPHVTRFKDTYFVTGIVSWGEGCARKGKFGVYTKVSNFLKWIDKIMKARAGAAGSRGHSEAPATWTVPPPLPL
Sequence of factor Xa (P00743 41-180 limits assumed): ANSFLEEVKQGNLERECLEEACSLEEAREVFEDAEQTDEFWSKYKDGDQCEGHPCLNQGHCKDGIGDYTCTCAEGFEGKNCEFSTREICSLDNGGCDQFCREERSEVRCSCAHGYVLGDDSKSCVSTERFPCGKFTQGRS
Sequence of plasmin (P00747 581-810 limits assumed, species assumed): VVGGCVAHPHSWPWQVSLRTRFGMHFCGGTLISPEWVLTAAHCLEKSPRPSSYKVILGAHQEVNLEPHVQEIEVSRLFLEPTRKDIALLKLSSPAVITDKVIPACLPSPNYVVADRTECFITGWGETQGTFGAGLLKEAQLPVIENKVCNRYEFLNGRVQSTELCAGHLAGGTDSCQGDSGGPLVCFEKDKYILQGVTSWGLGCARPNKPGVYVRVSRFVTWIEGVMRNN
Sequence of plasmin (P00747 97-580 limits assumed, species assumed): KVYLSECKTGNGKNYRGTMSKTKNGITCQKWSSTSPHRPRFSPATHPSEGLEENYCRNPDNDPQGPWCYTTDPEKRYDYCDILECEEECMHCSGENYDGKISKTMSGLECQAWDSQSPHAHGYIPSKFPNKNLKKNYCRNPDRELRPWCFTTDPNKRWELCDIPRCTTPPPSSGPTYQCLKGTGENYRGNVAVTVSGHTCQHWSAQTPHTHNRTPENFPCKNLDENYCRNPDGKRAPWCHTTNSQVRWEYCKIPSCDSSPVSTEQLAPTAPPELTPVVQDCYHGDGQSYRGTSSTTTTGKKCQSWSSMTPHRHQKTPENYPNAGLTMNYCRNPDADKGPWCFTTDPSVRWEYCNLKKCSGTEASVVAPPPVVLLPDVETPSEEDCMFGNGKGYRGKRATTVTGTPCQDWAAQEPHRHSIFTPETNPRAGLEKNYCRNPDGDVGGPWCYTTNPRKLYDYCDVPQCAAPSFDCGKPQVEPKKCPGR

For “Suc-e8-O-DPRSFL-r9-c(Cy5 or rhodamine)-CONH2 [DPRSFL–ACPP]”, which Km (thrombin [1]; [12]) is on record?
Its Km is 15 µM.

What about the kcat (thrombin [1]; [12]) of the same molecule?
Its kcat is 0.3 s⁻¹.

And the kcat/Km (thrombin [1]; from kcat and Km)?
Its kcat/Km is 21000 M⁻¹ s⁻¹.

And the “cleavage by purified thrombin” value (thrombin [2]; 5 μmol L^−1 peptide, 50 nM thrombin, 20 min, 37 °C, triplicate)?
Its value is “efficiently cleaved”.

What about the cleavage by plasmin (plasmin) of the same molecule?
Its cleavage by plasmin is “able to cleave”.

And the cleavage by trypsin (trypsin)?
The cleavage by trypsin was “able to cleave”.

And the cleavage by chymotrypsin (chymotrypsin)?
Its cleavage by chymotrypsin is “able to cleave”.

What about the “cleavage by factor Xa” value (factor Xa) of the same molecule?
Its value is “able to cleave”.

And the “cleavage by factor VIIa” value (factor VIIa)?
Its value is “no cleavage”.

What about the “cleavage by factor XIa” value (factor XIa) of the same molecule?
The value was “no cleavage”.

What about the “cleavage by factor XIIa” value (factor XIIa) of the same molecule?
The value was “no cleavage”.

And the “cleavage by cathepsin G” value (cathepsin G)?
The value was “no cleavage”.

And the “cleavage by neutrophil elastase” value (neutrophil elastase)?
Its value is “no cleavage”.

What about the “cleavage by APC” value [3] of the same molecule?
The value was “no cleavage”.

What about the “fold increase in clot fluorescence intensity compared to mPEG–ACPP” value [4] of the same molecule?
Its value is 2.4 fold.

What about the whole blood half-life [5] of the same molecule?
The whole blood half-life was 17 ± 5 min.

What about the “fluorescence intensity of individual plaques, Group 2” value (atherosclerotic plaques [6]; n = 3, p = 0.007 vs Group 1) of the same molecule?
The value was 43.7 ± 7.5.

What about the “whole aorta fluorescence per pixel, Group 2 (more advanced plaques)” value (atherosclerotic plaques [6]; n = 4, p = 0.02 vs Group 1) of the same molecule?
Its value is 24.4 ± 3.6.

What about the “fluorescence intensity of individual plaques, Group 1” value (atherosclerotic plaques [6]; n = 11) of the same molecule?
The value was 17.0 ± 9.3.

And the “whole aorta fluorescence per pixel, Group 1 (less advanced plaques)” value (atherosclerotic plaques [6]; n=12)?
Its value is 7.8 ± 3.0.

And the “uptake in hypocellular (DAPI poor) region versus cellular rich exterior” value (atherosclerotic plaques [7])?
Its value is “statistically greater”.

What about the “greater cleavage product retained compared to control ACPP” value (human atheromas; freshly resected human atheromas bathed in probe) of the same molecule?
The value was 63%.

And the “cleavage by human atheromas (gel electrophoresis of homogenates)” value (human atheromas; slices homogenized in SDS sample buffer after incubation)?
The value was “cleaved”.

What about the “uptake relative to co-injected Cy5–PLGLAG–ACPP within the same plaques” value (atherosclerotic plaques [8]) of the same molecule?
The value was “much higher”.

What about the cleavage by serum (Active thrombin in serum [9]) of the same molecule?
Its cleavage by serum is “rapidly cleaved”.

What does the source list for CC1CNc2c(cccc2S(=O)(=O)N[C@@H](CCCNC(=N)N)C(=O)N2CC[C@@H](C)C[C@@H]2C(=O)O)C1 (some centres unmarked) [argatroban, reference compound]?
inhibition at 4 µg/mL (thrombin [2]; read-out: inhibition of DPRSFL–ACPP cleavage by thrombin): > 90%; reduction in fluorescence intensity relative to DPRSFL–ACPP alone (human atheromas; 110 or 220 μmol L^−1 argatroban, two atheroma specimens): 76.6 ± 13.4%; inhibition at 4 µg/mL (Active thrombin in serum [10]): > 90%

B1: native PAR-1 receptor: native proteinase activated receptor 1, thrombin substrate (protein, UniProt P25116 42-425, looked up)
Proteinase-activated receptor …: SFLLRNPNDKYEPFWEDEEKNESGLTEYRLVSINKSSPLQKQLPAFISEDASGYLTSSWLTLFVPSVYTGVFVVSLPLNIMAIVVFILKMKVKKPAVVYMLHLATADVLFVSVLPFKISYYFSGSDWQFGSELCRFVTAAFYCNMYASILLMTVISIDRFLAVVYPMQSLSWRTLGRASFTCLAIWALAIAGVVPLLLKEQTIQVPGLNITTCHDVLNETLLEGYYAYYFSAFSAVFFFVPLIISTVCYVSIIRCLSSSAVANRSKKSRALFLSAAVFCIFIICFGPTNVLLIAHYSFLSHTSTTEAAYFAYLLCVCVSSISCCIDPLIYYYASSECQRYVYSILCCKESSDPSSYNSSGQLMASKMDTCSSNLNNSIYKKLLT
Which kcat/Km (thrombin [11]) does the source give for B1 here?
Its kcat/Km is 7.6e+06 M⁻¹ s⁻¹.
